Rows were chosen to be rich in hits. Some 2.9% of all compounds tested hit in one or more screens of this group.
OX1R antag-1: antagonists of human orexin 1 receptor (OX1R); hit rate 1.8% among 330,000; OX1R-expressing cells, FRET antagonist read-out; inhibition, % at 6.6 µM; AID 485270; O43613; in the data active = inhibition mostly above about 38%, no sharp cut-off; inactive = mostly below about 40%;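 note: 0% = agonist challenge alone and 100% = reference antagonist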
Target sequence (O43613 whole entry, looked up): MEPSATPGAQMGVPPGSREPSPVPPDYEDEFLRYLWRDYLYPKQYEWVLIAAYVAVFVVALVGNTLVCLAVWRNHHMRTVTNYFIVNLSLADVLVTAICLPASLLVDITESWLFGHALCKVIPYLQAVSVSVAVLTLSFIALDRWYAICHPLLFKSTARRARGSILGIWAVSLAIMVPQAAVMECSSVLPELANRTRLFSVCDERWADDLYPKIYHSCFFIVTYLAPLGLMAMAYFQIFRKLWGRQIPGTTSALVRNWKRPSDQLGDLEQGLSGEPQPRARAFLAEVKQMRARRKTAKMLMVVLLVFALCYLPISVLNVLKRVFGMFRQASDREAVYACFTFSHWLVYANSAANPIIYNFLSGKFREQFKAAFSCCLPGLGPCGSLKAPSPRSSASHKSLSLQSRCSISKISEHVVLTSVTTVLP
CHO parental Ca: counter-screen: ATP calcium response change in parental CHO cells | hit rate 0.63% among 330,000 | inhibition, % at 5.6 µM | parental CHO-K1, ATP-induced calcium, Fluo-8 fluorescence | AID 463079;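 active = inhibition above that plate's mean sample inhibition plus 3 SD, cut at about 26% in these data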;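 note: 0% = ATP-challenged DMSO wells and 100% = DMSO wells without ATP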
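Material: Parental CHO cells | Reagent: ATP | Compound dosing: Single nominal dose of 5.6 µM per compound | Detection: Intracellular calcium via Fluo-8 no-wash fluorescent dye | Read-out: % inhibition of ATP-induced calcium mobilization | Benchmarks: Low control ATP plus DMSO, high control DMSO only | Replicates: Singlicate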
CHO-K1 Ca antag: M1 antagonist counterscreen hit in parental CHO-K1 cells; hit rate 0.6% among 360,000; inhibition, % at 3 µM; ATP-induced calcium, Fluo-8 fluorescence;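 active = inhibition above a per-plate cutoff, the plate's mean sample inhibition plus 3 SD, cut at about 24% in these data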;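 note: 0% = DMSO plus EC80 ATP and 100% = DMSO alone without ATP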
CHO-K1 Ca ag: nonselective activator or artifact in parental CHO-K1 cells; Fluo-8 calcium fluorescence; scaled to maximal ATP response, vehicle zero; hit rate 0.48% among 360,000; activation, % at 3 µM; in the data active = activation above about 15%;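 note: untransfected CHO-K1 host cells lacking M1 receptor as counterscreen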
OX1R antag-2: antagonists of human orexin 1 receptor; CHO/OX1R cells, Fluo-8 calcium fluorescence, orexin A; inhibition, % at 5 µM; AID 434989; hit rate 0.43% among 330,000; O43613;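 active = inhibition above its plate's threshold, mean inhibition of all tested compounds on the plate plus 3 SD, cut at about 37% in these data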;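 note: 0% = orexin A challenge wells and 100% = SB-334867-A antagonist wells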
CHO-K1 Ca PAM: counter-screen for M1 PAMs: effect in parental CHO-K1 cells | ATP EC20, Fluo-8 calcium fluorescence; 0% at ATP EC20, 100% at ATP max | activation, % at 3 µM | hit rate 0.02% among 360,000 | AID 602247;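 active = activation above the run cutoff, the mean activation of all test compounds plus 3 SD, cut at about 40% in these data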;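 note: peak over basal fluorescence ratio in a 140 s read after ATP addition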
OX1R HTRF conf: OX1R (human) antagonism, HTRF confirmed | shares compounds with OX1R antag-1 | OX1R-expressing cells, HTRF antagonist assay | inhibition, % at 6.6 µM | hit rate 49% among 1,800 | AID 492964; in the data active = inhibition above about 55%;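 note: CHO cells expressing OX1R stimulated with orexin A at about EC80; 0% = agonist challenge alone and 100% = reference antagonist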
CHO-K1 HTRF: counter-screen: parental CHO-K1 HTRF response. hit rate 48% among 1,800. parental CHO-K1 cells, HTRF counterscreen. inhibition, % at 6.6 µM. shares compounds with OX1R antag-1; in the data active = inhibition above about 17%;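 note: 0% = agonist challenge with vehicle and 100% = vehicle alone without agonist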
Active calls of the source: *; nt = no result given; + = active, no number.

SMILES	OX1R antag-1	CHO parental Ca	CHO-K1 Ca antag	CHO-K1 Ca ag	OX1R antag-2	CHO-K1 Ca PAM	OX1R HTRF conf	CHO-K1 HTRF
Cn1c(=O)c2nc(Cl)c(-c3ccccc3)nc2n(C)c1=O	86.7*	-5.4	-7.7	2.8	-15.9	16.8	52.4	80.5*
c1ccc(-c2cn3c(n2)-c2ccccc2C3)cc1	22.2	8.6	-4.6	1.1	-6.7	18.9	nt	nt
Cc1ccc(NC(=O)COc2ccc(/C=N/NC(=O)CSCc3ccccc3)cc2)cc1	16.8	3.5	-6.0	0.5	33.1	0.1	nt	nt
CCNc1ccc(C(=O)OCC(=O)N2CCCC2)cc1[N+](=O)[O-]	139.7*	-4.3	-0.9	0.3	-17.9	6.5	33.7	56.3*
O=[N+]([O-])c1ccc(Sc2ccccc2)nc1	42.6	-3.0	-8.2	-0.1	-2.2	19.4	nt	nt
N#Cc1c(C(F)(F)F)cc(-c2ccco2)nc1SCc1ccncc1	23.8	-3.7	4.3	12.8	7.7	0.7	nt	nt
CCc1nnc(SCC(=O)Nc2nccs2)n1CC	9.2	-2.2	8.2	-0.5	-3.0	-3.5	nt	nt
O=C1C(=O)N(CCS(=O)(=O)c2ccccc2)c2ccc(Cl)cc21	13.0	-20.8	-0.4	1.4	-20.1	-3.6	nt	nt
Cc1nn(-c2ccccc2)c(Cl)c1/C=N/NC(=O)c1ccc(CNc2ccccc2)o1	35.7	3.6	2.9	0.0	-0.2	-4.7	nt	nt
Cc1ccc(C(=O)Nc2nnc(-c3ccco3)o2)cc1	6.9	-15.2	0.5	-0.2	-20.1	0.1	nt	nt
CC(=O)OCC(C)n1[nH]c2ccccc2c1=O (stereo not drawn)	nt	nt	7.2	-0.6	nt	-2.7	nt	nt
COc1ccc(OC)c(Nc2nc(N)nc(-c3cc4ccccc4o3)n2)c1	80.0*	16.1	20.6	0.1	12.2	-8.3	34.2	12.3
OC(c1cccc(Cl)c1)c1nc(-c2ccc(Cl)cc2)cs1 (stereo not drawn)	nt	nt	1.9	-0.6	nt	7.2	nt	nt
N#Cc1cccn1-c1nccc(-c2cccs2)n1	86.5*	-18.2	7.1	0.3	-8.6	3.2	74.5*	1.6
Cc1ccc(C(O)c2ncc(-c3ccccc3C)[nH]2)cc1F (stereo not drawn)	nt	nt	6.9	0.8	nt	-8.1	nt	nt
Nc1nnc(-c2cc3ccccc3oc2=O)s1	151.6*	3.7	-10.8	0.2	-17.9	15.6	35.5	50.0*
O=C(CSc1nnc2nnc3ccccc3n12)N1CCOCC1	94.0*	-0.6	-1.8	0.9	2.3	1.6	72.2*	102.8*
COc1cccc(NC(=O)CN(C)C(=O)CN2C(=O)NC(C)(c3ccc(C)cc3)C2=O)c1 (stereo not drawn)	8.7	-11.0	-3.6	0.1	-0.1	-0.3	nt	nt
Cc1ccccc1NC(=O)CCNS(=O)(=O)c1cccc2nsnc12	78.5*	-2.7	-14.1	0.9	-13.7	16.5	24.5	38.2*
O=C(Nc1cccc(/C=C/c2ccccn2)c1)c1cc(Cl)ccn1	80.1*	-8.8	-14.2	1.0	-12.7	-1.2	84.9*	12.0
Cc1c(C(=O)Nc2ccc3c(c2)OCCO3)oc2ccc(Br)cc12	82.1*	-16.6	0.0	-0.4	31.1	18.9	75.7*	12.7
O=C(c1[nH]ncc1-c1cccc(Br)c1)C1CO1 (stereo not drawn)	3.2	-9.5	-7.6	0.5	-11.3	-6.5	nt	nt
Cn1c(=O)c2nc3ccccc3nc2n(C)c1=O	159.7*	7.0	-16.2	0.0	13.4	17.1	92.3*	95.3*
NC(=O)N=Nc1c(O)[nH]c2ccc([N+](=O)[O-])cc12	101.7*	-7.1	-21.2	0.9	-18.9	14.3	44.5	62.6*
O=C(N/N=C/c1c(Cl)[nH]c2ccccc12)c1ccc2c(c1)OCCO2	78.6*	1.9	-6.2	2.2	2.9	7.3	86.5*	-3.1
CCN1C(=O)c2cccc3c(S(=O)(=O)NCc4cccnc4)ccc1c23	77.2*	-1.6	-17.4	1.5	-7.4	17.7	29.5	14.5
